Like-named read-outs stand apart in the source and are kept apart here.
Key:
[1] = system: CCRF-CEM; experiment: CCK8 antiproliferative assay, CCRF-CEM; type: cell-based, human; conditions: read-out: Antiproliferative activity (IC50/μM) CCRF-CEM, CCK8, 48 h, means ± SD, n = 3
[2] = system: K562; experiment: CCK8 antiproliferative assay, K562; type: cell-based, human; conditions: read-out: Antiproliferative activity (IC50/μM) K562
[3] = system: Kasumi-1; experiment: CCK8 antiproliferative assay, Kasumi-1; type: cell-based, human; conditions: read-out: Antiproliferative activity (IC50/μM) Kasumi-1; Kasumi-1, CCK8, 48 h, means ± SD, n = 3
[4] = system: MV411; experiment: CCK8 antiproliferative assay, MV411; type: cell-based, human; conditions: read-out: Antiproliferative activity (IC50/μM) MV411; MV411, CCK8, 48 h, means ± SD, n = 3
[5] = system: KU812; experiment: CCK8 antiproliferative assay, KU812; type: cell-based, human; conditions: read-out: Antiproliferative activity (IC50/μM) KU812
[6] = system: MV411 cells; experiment: Annexin V-FITC/PI apoptosis assay by flow cytometry; type: cell-based, human; conditions: 48 hours
Procedure, shortened: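 MV411 cells seeded at 5 × 10^5 per well and held 24 h at 37 °C, 5% CO2. Test compound was then added at 0, 0.25, 0.5 and 1.0 μM for a further 48 h. Cells were harvested, washed in annexin-binding buffer, stained with annexin V-FITC and PI for 15 min at 37 °C, and analysed by flow cytometry.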

[7] = system: acetylated H3; experiment: Western blotting of H3 and acetylated H3; type: cell-based, human; conditions: MV411, 0.25, 0.5 and 1.0 μM, 48 hours
[8] = molecular target: T1, HDAC10 (Homo sapiens, UniProt Q969S8); experiment: HDAC isoform inhibitory activity; type: biochemical
T1 sequence (Q969S8 1-669): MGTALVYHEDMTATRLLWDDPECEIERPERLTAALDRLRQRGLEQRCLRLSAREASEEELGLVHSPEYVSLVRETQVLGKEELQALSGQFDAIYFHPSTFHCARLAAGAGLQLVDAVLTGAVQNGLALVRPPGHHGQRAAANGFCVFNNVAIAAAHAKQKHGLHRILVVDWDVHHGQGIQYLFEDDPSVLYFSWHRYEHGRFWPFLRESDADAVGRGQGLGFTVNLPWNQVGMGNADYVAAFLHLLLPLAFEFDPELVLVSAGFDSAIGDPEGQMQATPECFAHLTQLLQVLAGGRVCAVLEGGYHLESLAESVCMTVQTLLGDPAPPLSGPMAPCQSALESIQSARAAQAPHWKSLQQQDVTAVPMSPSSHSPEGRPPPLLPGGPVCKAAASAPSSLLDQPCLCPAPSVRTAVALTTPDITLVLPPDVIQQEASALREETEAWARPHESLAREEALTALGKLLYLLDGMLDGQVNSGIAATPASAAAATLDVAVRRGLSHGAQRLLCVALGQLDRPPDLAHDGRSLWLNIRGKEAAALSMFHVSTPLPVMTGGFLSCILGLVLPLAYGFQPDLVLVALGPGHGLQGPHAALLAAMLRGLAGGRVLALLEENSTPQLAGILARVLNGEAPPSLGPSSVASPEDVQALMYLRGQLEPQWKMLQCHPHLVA

[9] = molecular target: HDAC3 (Homo sapiens, UniProt O15379); experiment: HDAC isoform inhibitory activity; type: biochemical
HDAC3, sequence (O15379 whole entry, canonical isoform): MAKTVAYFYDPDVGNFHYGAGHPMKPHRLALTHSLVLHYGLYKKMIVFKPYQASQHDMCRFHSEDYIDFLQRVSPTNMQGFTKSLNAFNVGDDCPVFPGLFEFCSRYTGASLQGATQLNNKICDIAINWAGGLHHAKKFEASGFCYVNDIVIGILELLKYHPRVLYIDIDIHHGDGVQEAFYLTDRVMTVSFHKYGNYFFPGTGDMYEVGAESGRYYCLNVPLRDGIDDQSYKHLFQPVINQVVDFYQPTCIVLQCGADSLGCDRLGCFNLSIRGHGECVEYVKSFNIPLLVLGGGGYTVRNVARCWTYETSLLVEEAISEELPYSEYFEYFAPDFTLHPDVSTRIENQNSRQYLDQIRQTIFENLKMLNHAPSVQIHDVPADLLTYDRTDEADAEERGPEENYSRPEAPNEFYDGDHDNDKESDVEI
HDAC3, sequence (Q9Y618 395-489 partner limits assumed): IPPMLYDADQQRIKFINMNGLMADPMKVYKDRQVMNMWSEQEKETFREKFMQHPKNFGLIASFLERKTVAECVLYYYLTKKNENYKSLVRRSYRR

[10] = molecular target: HDAC2 (Homo sapiens, UniProt Q92769); experiment: HDAC isoform inhibitory activity; type: biochemical
HDAC2, sequence (Q92769 whole entry, canonical isoform): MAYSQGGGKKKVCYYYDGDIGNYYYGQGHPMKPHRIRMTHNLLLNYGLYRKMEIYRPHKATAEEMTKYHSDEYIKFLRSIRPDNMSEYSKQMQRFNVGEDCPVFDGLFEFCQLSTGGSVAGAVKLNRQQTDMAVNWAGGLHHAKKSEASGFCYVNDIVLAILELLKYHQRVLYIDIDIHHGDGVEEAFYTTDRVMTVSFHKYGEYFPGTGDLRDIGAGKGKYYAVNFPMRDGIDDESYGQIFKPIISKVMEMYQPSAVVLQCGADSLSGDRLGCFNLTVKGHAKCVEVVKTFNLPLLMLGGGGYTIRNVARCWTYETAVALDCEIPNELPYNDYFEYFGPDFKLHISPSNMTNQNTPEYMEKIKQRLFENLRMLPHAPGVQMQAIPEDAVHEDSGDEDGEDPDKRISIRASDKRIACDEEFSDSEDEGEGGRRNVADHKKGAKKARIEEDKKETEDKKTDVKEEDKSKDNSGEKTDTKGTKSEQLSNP

[11] = molecular target: HDAC1 (Homo sapiens, UniProt Q13547); experiment: HDAC isoform inhibitory activity; type: biochemical
HDAC1, sequence (Q13547 whole entry, canonical isoform): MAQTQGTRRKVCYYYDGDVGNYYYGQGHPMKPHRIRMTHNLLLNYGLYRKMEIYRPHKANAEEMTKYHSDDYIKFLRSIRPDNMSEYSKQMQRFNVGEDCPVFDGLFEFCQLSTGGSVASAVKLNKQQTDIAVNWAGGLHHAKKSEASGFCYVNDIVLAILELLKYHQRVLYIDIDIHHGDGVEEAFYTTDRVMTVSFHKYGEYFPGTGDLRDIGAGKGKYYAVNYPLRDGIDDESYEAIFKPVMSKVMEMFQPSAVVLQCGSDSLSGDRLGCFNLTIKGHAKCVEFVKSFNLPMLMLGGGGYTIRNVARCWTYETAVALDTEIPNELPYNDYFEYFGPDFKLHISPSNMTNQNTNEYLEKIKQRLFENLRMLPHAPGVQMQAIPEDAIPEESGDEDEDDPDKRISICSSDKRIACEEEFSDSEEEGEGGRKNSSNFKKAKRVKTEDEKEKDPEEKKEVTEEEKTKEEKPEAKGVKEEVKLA

[12] = K562, CCK8, 48 h, means ± SD, n = 3
[13] = KU812, CCK8, 48 h, means ± SD, n = 3

Row | Molecule | IC50 ([2]; Homo sapiens, K562, 48 h) [µM] | IC50 ([5]; Homo sapiens, KU812, 48 h) [µM] | other results
1 | 4-(2-(4-(((3R,4R)-4-(3,4-Dimethoxybenzyl)-2-oxotetrahydrofuran-3-yl)methyl)-2-methoxyphenoxy)acetamido)-N-hydroxybenzamide [B6] | – | – | IC50 [1]: > 5 µM; IC50 [2, 12]: > 5 µM; IC50 [3]: > 5 µM; IC50 [4]: > 5 µM; IC50 [5, 13]: > 5 µM
2 | 4-(4-(((3R,4R)-4-(3,4-Dimethoxybenzyl)-2-oxotetrahydrofuran-3-yl)methyl)-2-methoxyphenoxy)-N-hydroxypentanamide [A1] | – | – | IC50 [1]: > 5 µM; IC50 [2, 12]: > 5 µM; IC50 [3]: > 5 µM; IC50 [4]: > 5 µM; IC50 [5, 13]: > 5 µM
3 | COc1ccc(C[C@H]2COC(=O)[C@@H]2Cc2ccc(OCCCCC(=O)NO)c(OC)c2)cc1OC [A2, 5-(4-(((3R,4R)-4-(3,4-Dimethoxybenzyl)-2-oxotetrahydrofuran-3-yl)methyl)-2-methoxyphenoxy)-N-hydroxypentanamide] | > 5 | > 5 | –
4 | COc1ccc(C[C@H]2COC(=O)[C@@H]2Cc2ccc(OCCCCCC(=O)NO)c(OC)c2)cc1OC [A3, 6-(4-(((3R,4R)-4-(3,4-Dimethoxybenzyl)-2-oxotetrahydrofuran-3-yl)methyl)-2-methoxyphenoxy)-N-hydroxyhexanamide] | 2.12 ± 0.12 | 3.88 ± 1.06 | –
5 | COc1ccc(C[C@H]2COC(=O)[C@@H]2Cc2ccc(OCCCCCCC(=O)NO)c(OC)c2)cc1OC [A4, 7-(4-(((3R,4R)-4-(3,4-Dimethoxybenzyl)-2-oxotetrahydrofuran-3-yl)methyl)-2-methoxyphenoxy)-N-hydroxyheptanamide] | 1.19 ± 0.25 | 1.41 ± 0.75 | –
6 | COc1ccc(C[C@H]2COC(=O)[C@@H]2Cc2ccc(OCC(=O)N3CCC(C(=O)NO)CC3)c(OC)c2)cc1OC [A8, 1-(2-(4-(((3R,4R)-4-(3,4-Dimethoxybenzyl)-2-oxotetrahydrofuran-3-yl)methyl)-2-methoxyphenoxy)acetyl)-N-hydroxypiperidine-4-carboxamide] | > 5 | > 5 | –
7 | COc1ccc(C[C@H]2COC(=O)[C@@H]2Cc2ccc(OCc3cn(CC(=O)NO)nn3)c(OC)c2)cc1OC [A10, 2-(4-((4-(((3R,4R)-4-(3,4-Dimethoxybenzyl)-2-oxotetrahydrofuran-3-yl)methyl)-2-methoxyphenoxy)methyl)-1H-1,2,3-triazol-1-yl)-N-hydroxyacetamide] | > 5 | > 5 | –
8 | COc1cc(C[C@H]2C(=O)OC[C@@H]2Cc2ccc(OC)c(OC)c2)ccc1O [Arctigenin, reference compound] | 24.2 ± 3.12 | > 30 | IC50 [4]: 4.27 ± 1.68 µM
9 | COc1ccc(C[C@H]2COC(=O)[C@@H]2Cc2ccc(OCC(=O)NCC(=O)Nc3ccccc3N)c(OC)c2)cc1OC [B1, N-(2-Aminophenyl)-2-(2-(4-(((3R,4R)-4-(3,4-dimethoxybenzyl)-2-oxotetrahydrofuran-3-yl)methyl)-2-methoxyphenoxy)acetamido)acetamide] | > 5 | > 5 | –
10 | COc1ccc(C[C@H]2COC(=O)[C@@H]2Cc2ccc(OCC(=O)NCCC(=O)Nc3ccccc3N)c(OC)c2)cc1OC [B2, N-(2-Aminophenyl)-3-(2-(4-(((3R,4R)-4-(3,4-dimethoxybenzyl)-2-oxotetrahydrofuran-3-yl)methyl)-2-methoxyphenoxy)acetamido)propanamide] | > 5 | > 5 | –
11 | COc1ccc(C[C@H]2COC(=O)[C@@H]2Cc2ccc(OCC(=O)NCCCCC(=O)Nc3ccccc3N)c(OC)c2)cc1OC [B4, N-(2-Aminophenyl)-5-(2-(4-(((3R,4R)-4-(3,4-dimethoxybenzyl)-2-oxotetrahydrofuran-3-yl)methyl)-2-methoxyphenoxy)acetamido)pentanamide] | > 5 | > 5 | –
12 | COc1ccc(C[C@H]2COC(=O)[C@@H]2Cc2ccc(OCC(=O)Nc3ccc(C(=O)Nc4ccccc4N)cc3)c(OC)c2)cc1OC [B7, N-(2-Aminophenyl)-4-(2-(4-(((3R,4R)-4-(3,4-dimethoxybenzyl)-2-oxotetrahydrofuran-3-yl)methyl)-2-methoxyphenoxy)acetamido)benzamide] | 1.96 ± 0.19 | 2.09 ± 0.31 | overall proportion of apoptotic cells (Q1-UR + Q1-LR) ([6]; MV411, 0.5 μM): 37.90%; overall proportion of apoptotic cells (Q1-UR + Q1-LR) ([6]; MV411, 1.0 μM): 77.00%; overall proportion of apoptotic cells (Q1-UR + Q1-LR) ([6]; MV411, lowest concentration (printed 0.25 μM and 0.1 μM)): 21.84%; level of acetylated H3 (western blot) [7]: significantly increased the level of acetylated H3; IC50 [8]: 1.75 µM; IC50 [9]: 0.299 µM; IC50 [10]: 0.131 µM; IC50 [11]: 0.261 µM
13 | COc1ccc(C[C@H]2COC(=O)[C@@H]2Cc2ccc(OCc3cn(CC(=O)Nc4ccccc4N)nn3)c(OC)c2)cc1OC [B8, N-(2-Aminophenyl)-2-(4-((4-(((3R,4R)-4-(3,4-dimethoxybenzyl)-2-oxotetrahydrofuran-3-yl)methyl)-2-methoxyphenoxy)methyl)-1H-1,2,3-triazol-1-yl)acetamide] | > 5 | > 5 | –
14 | Nc1cc(F)ccc1NC(=O)c1ccc(CNC(=O)/C=C/c2cccnc2)cc1 [Tucidinostat, tucidinostat, reference compound] | 2.68 ± 0.65 | 4.26 ± 0.48 | –
15 | N-(2-Aminophenyl)-5-(2-(4-(((3R,4R)-4-(3,4-dimethoxybenzyl)-2-oxotetrahydrofuran-3-yl)methyl)-2-methoxyphenoxy)acetamido)pentanamide [B5] | – | – | IC50 [1]: > 5 µM; IC50 [2, 12]: > 5 µM; IC50 [3]: > 5 µM; IC50 [4]: > 5 µM; IC50 [5, 13]: > 5 µM

— PMC10951978 (RSC Advances, 2024)
